MrgX1 antagonist: antagonists of human MrgX1 receptor, primary screen, HEK293 cells, Fluo-4 calcium flux; 310,000 tested, 1.3% active; BAM8-22 antagonism; active compounds read low; B-score at 10 µM;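 active means calcium-response B-score plate-corrected more than 3 library SD below zero, starting fluorescence within 5 deviations, no agonist response on first addition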;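 further: peak minus trough fluorescence over baseline after final BAM8-22 challenge near maximal dose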
Target sequence (Q96LB2 whole entry, looked up): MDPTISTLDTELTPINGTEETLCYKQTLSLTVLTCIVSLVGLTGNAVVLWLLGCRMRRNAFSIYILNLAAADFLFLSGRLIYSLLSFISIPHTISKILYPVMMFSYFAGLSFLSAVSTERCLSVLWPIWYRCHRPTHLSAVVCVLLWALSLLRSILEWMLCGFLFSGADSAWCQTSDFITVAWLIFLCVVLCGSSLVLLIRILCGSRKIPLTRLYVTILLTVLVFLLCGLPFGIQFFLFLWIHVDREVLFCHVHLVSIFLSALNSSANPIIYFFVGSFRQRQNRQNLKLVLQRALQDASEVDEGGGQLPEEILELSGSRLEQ
MrgX1 ag: agonists of human MrgX1 receptor, primary screen, HEK293 cells, Fluo-4 calcium flux. Mas-related G-protein coupled receptor member X1 (Homo sapiens), Q96LB2. Fluo-4 calcium fluorescence, agonist mode; active compounds read high. B-score at 10 µM. 310,000 tested, 0.44% active. AID 588627, 2011;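 active means calcium response B-score plate-corrected fluorescence ratio at least 3 library SD, with starting fluorescence B-score inside 5 SD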
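Assay system: stable human MrgX1 HEK293 cell line. Quantity: 15,000 cells per well. Schedule: cells plated overnight, dye loaded 0.5 h 37 °C, 0.5 h room temperature. Detection: Fluo-4 NW calcium-flux fluorescence, kinetic read. Read-out basis: peak-minus-minimum fluorescence over baseline, converted to B scores. Control set: positive and negative control wells on each plate.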
RGS4 act: RGS4 potentiators or activators, primary screen, cell-based, HEK293 M3R inducible RGS4, calcium flux | carbachol calcium flux Fluo4; active compounds read low | B-score at 10 µM | 310,000 tested, 0.92% active;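 active means B-score of the integrated calcium signal more than 4 SD below the library mean, with starting fluorescence not abnormally high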;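 further: negative B-score means reduced calcium response which marks RGS4 activation or potentiation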
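System: HEK293 FlpIn-TREx cells, stable M3R, doxycycline-inducible RGS4. Timing: overnight RGS4 induction, 30 min dye load 37 °C, 20 min compound RT. Also added: carbachol, ECmax concentration. Measured by: Fluo4 fluorescence kinetic imaging of calcium. Evaluation: integrated calcium ratio converted to B score.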
MrgX1 allo act: positive allosteric modulators of MrgX1, primary screen, HEK293 cells, Fluo-4 calcium flux; Mas-related G-protein coupled receptor member X1 (Homo sapiens), Q96LB2; FDSS; active compounds read high; B-score at 10 µM; 310,000 tested, 0.63% active; AID 588675, 2011;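 active means plate-corrected calcium response at least 3 library SD above typical, normal starting fluorescence, not activating the receptor alone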;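 further: compound read alongside a low EC10 to EC30 dose of BAM8-22 agonist; peak minus trough fluorescence over baseline measured at the second addition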
RGS4 block: RGS4 inhibitors, primary screen, cell-based, HEK293 M3R inducible RGS4, calcium flux. Regulator of G-protein signaling 4 (Homo sapiens), P49798. Fluo-4 calcium flux; active compounds read high; triggered by carbachol at its EC20. B-score at 10 µM. 310,000 tested, 0.45% active;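 active means B-score, a plate-corrected calcium signal, over three deviations above library mean, with baseline fluorescence within five deviations of library mean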;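 further: RGS4 expression induced by doxycycline in cells with stable M3 receptor; B-score is computed from the integrated fluorescence ratio over baseline after carbachol; higher B-score means a larger calcium signal and so more RGS4 inhibition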
Target sequence (P49798 whole entry, looked up): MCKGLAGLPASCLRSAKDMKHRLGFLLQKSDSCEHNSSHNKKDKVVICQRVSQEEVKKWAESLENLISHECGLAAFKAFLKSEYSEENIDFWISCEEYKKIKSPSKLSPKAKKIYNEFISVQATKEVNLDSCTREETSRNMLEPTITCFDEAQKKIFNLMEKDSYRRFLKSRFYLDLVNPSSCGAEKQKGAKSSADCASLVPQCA
An asterisk follows results filed as active; i = inactive; . = not tested or not shown. Only some compounds are listed: those with a hit (about 3.5% of all), similar ones and a draw of the others.

SMILES | MrgX1 antagonist | MrgX1 ag | RGS4 act | MrgX1 allo act | RGS4 block
Cc1ccc(F)c(Oc2cc(NN3CCCCC3)c([N+](=O)[O-])cc2[N+](=O)[O-])c1 | i | i | -7.4* | i | i
Cc1ccc(-n2c(C)cc(/C=c3/sc4nc5ccccc5n4c3=O)c2C)cc1 | i | i | i | i | i
CO/N=C/C(c1ncc(C(F)(F)F)cc1Cl)S(=O)(=O)c1ccccc1 (stereo not drawn) | -8.2* | i | i | i | i
COc1ccc(N2CCN(C3CCN(S(=O)(=O)c4ccc(F)cc4)CC3)CC2)cc1 | i | i | i | i | i
CC(C)CN(C(=O)COC(=O)/C=C/c1cccs1)c1c(N)n(Cc2ccccc2)c(=O)[nH]c1=O | i | i | i | i | i
CC(=O)[C@@]1(O)[C@H](C)CC2C3CC=C4CC(OP(=O)(O)O)CC[C@]4(C)C3CC[C@@]21C (stereo partly drawn) | i | i | i | i | i
COc1ccccc1C(=O)N/C(=C\c1ccc(Br)cc1)C(=O)N1CCCC1 | i | i | i | i | i
COC(=O)c1cc2c(=O)c3ccccc3oc2nc1C | i | i | i | i | i
COc1cccc(N2CCN(c3ncnc4c3cnn4-c3ccc(C)cc3C)CC2)c1 | i | i | -7* | i | i
CCOc1cc(/C=N/NC(=O)c2ccncc2)ccc1OC(=O)c1ccco1 | i | i | i | i | i
Cc1ccc(C(=O)C(C)OC(=O)CCN=C2NS(=O)(=O)c3ccccc32)cc1 (stereo not drawn) | i | i | i | i | i
Cc1c(CCC(=O)O)c(=O)oc2c(C)c(OCc3cc4c(cc3Cl)OCO4)ccc12 | i | i | i | i | i
Cc1ccc(-c2cc(C(=O)Nc3ccncc3)c3ccccc3n2)cc1 | -7.6* | i | i | i | i
CCOC(=O)c1cc2c(=O)n3cccc(C)c3nc2n(Cc2ccco2)c1=NC(=O)c1ccccc1 | i | i | -7.2* | i | i
COc1ccc2c(c1)C(c1ccc(C)o1)=NNC(c1ccccc1)=N2 | -8.4* | i | i | i | i
Cc1ccc(S(=O)(=O)NCCC2=CCCCC2)cc1C(N)=O | i | i | i | i | i
Nc1ccc(N)c(C(=O)O)c1 | -5.6* | i | i | i | i
O=C(/C=C/c1ccccc1)Nc1ccc(Cl)cn1 | . | . | i | . | i
Nc1c(-c2ccc(Cl)cc2)cnn1-c1cc(C(F)(F)F)cc(C(F)(F)F)c1 | i | i | i | 14* | i
CCOC(=O)Nc1ccc2c(c1)N(C(=O)CCN(CC)CC)c1ccccc1S2=O (stereo not drawn) | i | 30* | i | i | i
Cc1ccc(C(=O)Nc2ccccc2C(=O)Nc2ccccn2)cc1Cl | i | i | i | i | i
CNc1cccc2c1C(=O)c1ccccc1C2=O | i | i | i | i | i
COc1ccc(-c2cc(-c3ccc(O)cc3)nc(N)c2C#N)cc1OC | i | i | i | i | i
Cc1nn(-c2ccccc2)c(Cl)c1/C=C1/C(=N)N2N=C(C(C)C)SC2=NC1=O | i | i | i | 9.6* | i
CC(=O)NC(=S)Nc1ccc(S(=O)(=O)N(C)Cc2ccccc2)cc1 | i | i | i | i | i
SMILES | MrgX1 antagonist | MrgX1 ag | RGS4 act | MrgX1 allo act | RGS4 block
Cc1c(NC(=O)Nc2cc(Cl)ccc2Cl)c(=O)n(-c2ccccc2)n1C | i | i | i | i | i
Cc1c(N=C2N=C(NC(=O)c3cccs3)c3ccccc32)c(=O)n(-c2ccccc2)n1C | i | 33* | i | i | i
COc1ccc(C2NC(=O)NC(O)(C(F)(F)F)C2C(=O)c2ccc(C)cc2)cc1 (stereo not drawn) | i | i | -7.6* | i | i
CC(=O)Nc1ccc(OCCOc2ccc(/C=C3/C(=N)N4C=CSC4=NC3=O)cc2)cc1 | i | 30* | i | i | i
O=Cc1cn(CC(O)Cn2cc(C=O)c3ccccc32)c2ccccc12 | i | i | i | i | i
CCOc1ccc(NC(=O)CN(C)C(=O)c2ccc(NC3CC3)c([N+](=O)[O-])c2)cc1OCC | i | i | i | i | i
CCc1ccc(NC(=S)NC2CC3CCCC(C2)N3Cc2ccccc2)cc1 (stereo not drawn) | i | i | -8.7* | i | i
CCCC[n+]1c(-c2ccc(Cl)cc2Cl)csc1Nc1ccccc1 | i | i | i | i | i
CCC1Oc2ccccc2N(CC(=O)NC2CCCCC2)C1=O (stereo not drawn) | i | i | i | i | i
O=[N+]([O-])c1ccccc1S(=O)(=O)N1CCN(C2CCN(Cc3ccccc3)CC2)CC1 | i | i | -7.3* | i | i
O=Cc1ccc(Oc2ccc(F)cc2)nc1 | -4.5* | i | i | i | i
O=C(Nc1ccccc1-c1nnc(SCc2ccc(Cl)cc2)o1)c1ccccc1 | -7.1* | i | i | i | i
Cc1ccc(Oc2ncccc2/C=N/OCc2ccc(Cl)c(Cl)c2)cc1 | i | i | i | 8.6* | i
CCN(CC)S(=O)(=O)c1ccc(Cl)c(C(=O)Oc2cccc(-c3cnc4ccccc4n3)c2)c1 | i | i | -7.1* | i | i
COc1ccc(OC)c(NC(=O)c2c(NC(=O)CCC(=O)O)sc3c2CCCCC3)c1 | i | i | i | 7* | i
O=C(c1ccccc1Cl)N(Cc1ccc(Br)cc1)N1C(=O)CCCC1=O | i | i | i | i | i
COc1ccc(S(=O)(=O)N2CCN(c3ccc(F)cc3)CC2)cc1C(=O)N1CCOCC1 | i | i | i | i | i
Cc1ccc(C(=O)N/C(=C\c2cccc([N+](=O)[O-])c2)C(=O)Nc2cccc(C(=O)O)c2)cc1 | i | i | i | i | i
CC(C)(C)c1nnc(NC(=O)c2cc(-c3ccccc3)nc3ccccc23)s1 | i | i | i | i | i
N#Cc1cnc2nc(SCc3ccccc3)nn2c1 | i | i | i | i | i
CC1(C)CC(=O)C2=C(C1)OC1=C(C(=O)CC(C)(C)C1)C2c1ccc(O)cc1O | i | 36* | i | i | i
CN(C)CCNc1oc(COc2ccc(Cl)cc2Cl)nc1C#N | -6.5* | i | i | i | i
Cc1ccc2nc(SCC(=O)Nc3cc(C)on3)c(C)cc2c1 | i | i | i | i | i
